In ChEMBL document CHEMBL5653631, “A Potent and Selective ULK1 Inhibitor Suppresses Autophagy and Sensitizes Cancer Cells to Nutrient Stress” (iScience, 2018) one finds inhibition and fold change (FC) data, which are given here for 3 compounds.

In experiment [1] the target is T1, Bone morphogenetic protein receptor type-2 (Homo sapiens) (UniProt Q13873).
T1 sequence (whole entry): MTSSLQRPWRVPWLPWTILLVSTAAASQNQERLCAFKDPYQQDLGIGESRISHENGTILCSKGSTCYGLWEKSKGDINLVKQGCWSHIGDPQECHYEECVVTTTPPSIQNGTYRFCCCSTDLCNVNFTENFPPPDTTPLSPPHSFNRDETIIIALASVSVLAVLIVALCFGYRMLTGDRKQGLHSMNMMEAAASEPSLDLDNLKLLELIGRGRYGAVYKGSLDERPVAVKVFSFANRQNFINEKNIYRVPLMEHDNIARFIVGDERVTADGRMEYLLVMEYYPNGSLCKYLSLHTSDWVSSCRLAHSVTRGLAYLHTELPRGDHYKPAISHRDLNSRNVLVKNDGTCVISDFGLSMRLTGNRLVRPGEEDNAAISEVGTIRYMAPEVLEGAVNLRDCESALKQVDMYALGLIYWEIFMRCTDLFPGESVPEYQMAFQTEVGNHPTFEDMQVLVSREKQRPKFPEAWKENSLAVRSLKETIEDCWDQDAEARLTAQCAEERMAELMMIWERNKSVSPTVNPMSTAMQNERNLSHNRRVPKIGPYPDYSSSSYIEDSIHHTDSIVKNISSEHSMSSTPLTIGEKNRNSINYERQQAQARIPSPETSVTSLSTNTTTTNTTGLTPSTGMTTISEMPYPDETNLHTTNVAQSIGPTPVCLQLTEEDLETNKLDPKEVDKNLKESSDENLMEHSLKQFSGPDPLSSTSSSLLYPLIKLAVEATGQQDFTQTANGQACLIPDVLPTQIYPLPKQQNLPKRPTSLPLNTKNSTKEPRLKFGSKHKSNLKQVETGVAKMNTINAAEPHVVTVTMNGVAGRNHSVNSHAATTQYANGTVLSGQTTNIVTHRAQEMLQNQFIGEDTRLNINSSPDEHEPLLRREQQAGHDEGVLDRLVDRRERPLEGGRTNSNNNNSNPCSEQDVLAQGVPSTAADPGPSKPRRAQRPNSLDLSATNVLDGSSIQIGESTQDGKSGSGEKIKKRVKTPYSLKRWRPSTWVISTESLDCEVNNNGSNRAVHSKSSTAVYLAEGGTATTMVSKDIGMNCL
The experiment can be described thus: Inhibition of human recombinant BMPR2 at 15 nM in presence of ATP by radiometric assay relative to control. In a few lines:
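Part of a radiometric in vitro activity panel of 327 recombinant human kinases. Each kinase was tested in duplicate at one inhibitor concentration. Activity remaining was expressed as a percentage of the vehicle control, and percent inhibition was taken as 100 minus that value.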

Experiment [2] deals with G protein-coupled receptor kinase 6 (Homo sapiens) (UniProt P43250). The experiment can be described thus: Inhibition of human recombinant GPRK6 at 15 nM related to control ULK1.
G protein-coupled receptor kinase 6 (Homo sapiens), sequence (P43250 whole entry, looked up): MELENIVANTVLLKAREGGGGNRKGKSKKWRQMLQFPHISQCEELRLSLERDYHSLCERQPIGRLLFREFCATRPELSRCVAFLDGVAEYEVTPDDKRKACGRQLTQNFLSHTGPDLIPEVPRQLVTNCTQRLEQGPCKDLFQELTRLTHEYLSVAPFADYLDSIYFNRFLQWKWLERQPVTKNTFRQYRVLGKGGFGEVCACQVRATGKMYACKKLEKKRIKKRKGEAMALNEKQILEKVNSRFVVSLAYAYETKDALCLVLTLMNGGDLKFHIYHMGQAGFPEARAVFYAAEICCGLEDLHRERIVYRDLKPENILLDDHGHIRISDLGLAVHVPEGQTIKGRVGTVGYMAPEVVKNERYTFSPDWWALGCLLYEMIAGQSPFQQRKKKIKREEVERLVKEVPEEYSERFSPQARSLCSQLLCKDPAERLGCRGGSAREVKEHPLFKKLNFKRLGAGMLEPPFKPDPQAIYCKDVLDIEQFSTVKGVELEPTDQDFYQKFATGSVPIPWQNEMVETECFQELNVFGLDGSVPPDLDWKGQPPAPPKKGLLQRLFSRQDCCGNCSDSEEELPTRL
In experiment [3] the target is Ephrin type-A receptor 2 (Homo sapiens) (UniProt P29317). The experiment can be described thus: Inhibition of human recombinant EphA2 at 40 nM related to control ULK1.
Ephrin type-A receptor 2 (Homo sapiens), sequence (P29317 whole entry): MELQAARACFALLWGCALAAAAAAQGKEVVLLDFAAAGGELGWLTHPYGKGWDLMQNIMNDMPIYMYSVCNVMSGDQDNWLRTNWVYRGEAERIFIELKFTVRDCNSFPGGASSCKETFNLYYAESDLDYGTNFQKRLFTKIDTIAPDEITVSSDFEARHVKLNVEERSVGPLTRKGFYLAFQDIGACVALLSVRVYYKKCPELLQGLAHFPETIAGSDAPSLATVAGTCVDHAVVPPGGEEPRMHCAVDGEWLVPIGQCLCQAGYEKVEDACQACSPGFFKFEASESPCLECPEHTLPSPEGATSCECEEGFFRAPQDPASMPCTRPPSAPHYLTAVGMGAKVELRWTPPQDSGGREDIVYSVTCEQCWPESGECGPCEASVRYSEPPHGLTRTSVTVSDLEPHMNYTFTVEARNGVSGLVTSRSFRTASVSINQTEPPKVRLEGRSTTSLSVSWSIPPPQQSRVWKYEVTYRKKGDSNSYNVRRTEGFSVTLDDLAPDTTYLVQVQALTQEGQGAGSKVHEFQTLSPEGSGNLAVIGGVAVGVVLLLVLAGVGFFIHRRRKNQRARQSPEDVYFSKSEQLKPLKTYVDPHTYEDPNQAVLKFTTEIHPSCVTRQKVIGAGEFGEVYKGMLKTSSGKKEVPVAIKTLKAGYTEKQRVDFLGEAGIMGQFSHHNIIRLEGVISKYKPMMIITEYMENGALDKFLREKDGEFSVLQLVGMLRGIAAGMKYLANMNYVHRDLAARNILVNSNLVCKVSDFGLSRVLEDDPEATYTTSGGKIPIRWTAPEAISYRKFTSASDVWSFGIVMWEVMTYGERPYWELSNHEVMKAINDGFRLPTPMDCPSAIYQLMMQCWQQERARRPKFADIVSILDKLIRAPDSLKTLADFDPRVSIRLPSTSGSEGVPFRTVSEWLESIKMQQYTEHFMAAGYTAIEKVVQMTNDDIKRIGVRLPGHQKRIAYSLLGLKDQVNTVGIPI
The target of experiment [4] is T2, Aurora kinase A (Homo sapiens) (UniProt O14965).
T2 sequence (whole entry): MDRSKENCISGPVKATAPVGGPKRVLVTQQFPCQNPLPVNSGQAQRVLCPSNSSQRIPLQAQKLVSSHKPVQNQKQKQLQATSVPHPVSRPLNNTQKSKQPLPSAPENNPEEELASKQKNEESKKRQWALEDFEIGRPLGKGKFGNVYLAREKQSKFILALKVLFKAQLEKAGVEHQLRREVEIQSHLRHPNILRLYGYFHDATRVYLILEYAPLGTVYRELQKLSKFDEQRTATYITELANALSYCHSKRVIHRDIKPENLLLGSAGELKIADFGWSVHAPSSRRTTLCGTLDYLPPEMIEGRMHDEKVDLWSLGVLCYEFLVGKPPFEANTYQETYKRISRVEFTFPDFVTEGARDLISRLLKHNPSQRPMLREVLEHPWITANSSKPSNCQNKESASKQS
The experiment can be described thus: Inhibition of human recombinant AurA at 40 nM related to control ULK1. The method, boiled down:
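Radiometric activity assays in a panel of 327 human recombinant kinases, each run in duplicate at one inhibitor concentration. Activity remaining is expressed as percent of vehicle control, and percent inhibition is calculated as 100% minus percent activity remaining.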

For experiment [5], the target named is T3, Testis-specific serine/threonine-protein kinase 4 (Homo sapiens) (UniProt Q6SA08).
T3 sequence (whole entry): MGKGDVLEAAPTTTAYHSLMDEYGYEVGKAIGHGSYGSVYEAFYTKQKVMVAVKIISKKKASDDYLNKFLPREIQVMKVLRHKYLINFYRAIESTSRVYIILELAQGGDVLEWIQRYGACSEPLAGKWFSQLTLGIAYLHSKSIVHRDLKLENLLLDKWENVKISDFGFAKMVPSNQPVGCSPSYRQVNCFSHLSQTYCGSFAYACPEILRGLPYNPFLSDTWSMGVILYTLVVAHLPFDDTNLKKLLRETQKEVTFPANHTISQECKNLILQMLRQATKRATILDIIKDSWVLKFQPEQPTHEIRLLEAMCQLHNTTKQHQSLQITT
The experiment can be described thus: Inhibition of human recombinant TSSK4 at 500 nM related to control ULK1.

Experiment [6] addresses Mitogen-activated protein kinase kinase kinase 10 (Homo sapiens) (UniProt Q02779). The experiment can be described thus: Inhibition of human recombinant MLK2 at 500 nM related to control ULK1.

Mitogen-activated protein kinase kinase kinase 10 (Homo sapiens), sequence (Q02779 whole entry, looked up): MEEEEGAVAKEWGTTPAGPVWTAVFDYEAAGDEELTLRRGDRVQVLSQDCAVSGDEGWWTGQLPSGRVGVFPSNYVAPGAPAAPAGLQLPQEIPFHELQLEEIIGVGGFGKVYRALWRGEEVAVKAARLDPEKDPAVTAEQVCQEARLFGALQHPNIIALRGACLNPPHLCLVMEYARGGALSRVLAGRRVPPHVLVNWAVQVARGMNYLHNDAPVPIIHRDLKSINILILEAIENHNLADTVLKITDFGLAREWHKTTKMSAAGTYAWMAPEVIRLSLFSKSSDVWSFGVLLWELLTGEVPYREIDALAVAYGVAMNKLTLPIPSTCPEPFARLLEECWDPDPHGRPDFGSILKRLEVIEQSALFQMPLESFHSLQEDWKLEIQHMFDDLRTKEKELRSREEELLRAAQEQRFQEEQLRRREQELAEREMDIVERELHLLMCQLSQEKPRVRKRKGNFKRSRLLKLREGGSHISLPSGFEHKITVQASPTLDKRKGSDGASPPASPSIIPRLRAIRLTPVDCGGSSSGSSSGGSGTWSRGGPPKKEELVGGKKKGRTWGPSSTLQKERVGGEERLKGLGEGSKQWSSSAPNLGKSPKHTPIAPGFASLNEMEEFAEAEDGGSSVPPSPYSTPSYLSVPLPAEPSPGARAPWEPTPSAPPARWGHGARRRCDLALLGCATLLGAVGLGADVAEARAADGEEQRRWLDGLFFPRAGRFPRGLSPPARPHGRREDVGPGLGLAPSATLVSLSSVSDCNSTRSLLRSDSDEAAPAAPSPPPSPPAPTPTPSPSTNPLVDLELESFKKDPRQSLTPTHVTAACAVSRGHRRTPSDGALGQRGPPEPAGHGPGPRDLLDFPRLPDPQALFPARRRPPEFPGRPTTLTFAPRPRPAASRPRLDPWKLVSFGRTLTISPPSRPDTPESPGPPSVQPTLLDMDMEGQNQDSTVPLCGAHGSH

Consider `CC(C)[C@H](NC(=O)c1cc(-c2cnn3cc(-c4ccc(OCCN5CCCCC5)cc4)cnc23)cs1)C(F)(F)F`, for which the inhibition – broadly, the relative decrease from the control value, in per cent – in experiment [1] stood at 5%. For the same compound, in experiment [2], the fold change (FC) was 0.
In the case of `O=C(N[C@@H](C1CC1)C(F)(F)F)c1cc(-c2cnn3cc(-c4ccc(F)cc4)cnc23)cs1`, the fold change (FC) is 0.03 in experiment [3] and 0.3 in experiment [4].
Take `CNC(=O)c1ccccc1Oc1nc(Nc2cc(OC)c(OC)c(OC)c2)ncc1Br`: the fold change (FC) stood at 0 in experiment [5] and 0.95 in experiment [6].
